These results are taken from ChEMBL document CHEMBL4038330, “Discovery of Potent Orally Active Protease-Activated Receptor 1 (PAR1) Antagonists Based on Andrographolide” (J Med Chem, 2017).

SMILES strings stand for the structures.

Data set [1] deals with Plasma. The experiment in a line: Drug metabolism in Wistar rat plasma assessed as [M1+O] metabolite formation at 10 mg/kg, po administered as single dose measured at 3 hrs post dose by LC-HRMS analysis. In kind it is ADME, organism-based. Particulars: in vivo. A digest of the protocol:
(§1)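 Rats dosed orally at 10 mg/kg or 5 mg/kg. Plasma taken at 3.0 h after dosing. Parent and metabolites detected by extracted ion chromatograms.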

For data set [2], the system named is Plasma. As to the kind of experiment: Drug metabolism in Wistar rat plasma assessed as (1S,2S,4aS,5S,6R,8aR)-1-((E)-2-(5-(3-Fluorophenyl)pyridin-2-yl)vinyl)-6-hydroxy-5,8a-dimethyloctahydro-1H-spiro[naphthalene-2,2'-oxirane]-5-carboxylic acid metabolite formation at 10 mg/kg, po administered as single dose measured at 3 hrs post dose by LC-HRMS analysis. In kind it is ADME, organism-based. The following applies: in vivo. A digest of the protocol: as §1

Data set [3] has as its system Plasma. As to the kind of experiment: Drug metabolism in Wistar rat plasma assessed as [M1-CH2-2H] metabolite formation at 10 mg/kg, po administered as single dose measured at 3 hrs post dose by LC-HRMS analysis. In kind it is ADME, organism-based. The following applies: in vivo. A digest of the protocol: as §1
For a further data set, the system named is Rattus norvegicus. The experiment in a line: AUC (0 to infinity) in Wistar rat assessed as (1S,2S,4aS,5S,6R,8aR)-1-((E)-2-(5-(3-Fluorophenyl)pyridin-2-yl)vinyl)-6-hydroxy-5,8a-dimethyloctahydro-1H-spiro[naphthalene-2,2'-oxirane]-5-carboxylic acid level in plasma at 10 mg/kg, po administered as single dose at 3 hrs post dose by LC-MS/MS analysis. In kind it is ADME, organism-based. Set-up: dose 10 mg/kg, route oral, time infinity. Particulars: in vivo.

Data set [4] concerns Plasma. The experiment in a line: Drug metabolism in Wistar rat plasma assessed as [M1-2H] metabolite formation at 10 mg/kg, po administered as single dose measured at 3 hrs post dose by LC-HRMS analysis. In kind it is ADME, organism-based. Particulars: in vivo. A digest of the protocol: as §1
Data set [5] deals with Plasma. As to the kind of experiment: Stability in Wistar rat assessed as parent compound level in plasma at 10 mg/kg, po administered as single dose measured at 3 hrs post dose by LC-HRMS analysis. In kind it is ADME, organism-based. The following applies: in vivo. A digest of the protocol: as §1
The test system of data set [6] is Plasma. As to the kind of experiment: Drug metabolism in Wistar rat plasma assessed as [M1-2H+O] metabolite formation at 10 mg/kg, po administered as single dose measured at 3 hrs post dose by LC-HRMS analysis. The following applies: in vivo. In kind it is ADME, organism-based. A digest of the protocol: as §1
For data set [7], the target named is T1, Proteinase-activated receptor 1 (Homo sapiens, UniProt P25116).
T1 sequence (P25116 whole entry): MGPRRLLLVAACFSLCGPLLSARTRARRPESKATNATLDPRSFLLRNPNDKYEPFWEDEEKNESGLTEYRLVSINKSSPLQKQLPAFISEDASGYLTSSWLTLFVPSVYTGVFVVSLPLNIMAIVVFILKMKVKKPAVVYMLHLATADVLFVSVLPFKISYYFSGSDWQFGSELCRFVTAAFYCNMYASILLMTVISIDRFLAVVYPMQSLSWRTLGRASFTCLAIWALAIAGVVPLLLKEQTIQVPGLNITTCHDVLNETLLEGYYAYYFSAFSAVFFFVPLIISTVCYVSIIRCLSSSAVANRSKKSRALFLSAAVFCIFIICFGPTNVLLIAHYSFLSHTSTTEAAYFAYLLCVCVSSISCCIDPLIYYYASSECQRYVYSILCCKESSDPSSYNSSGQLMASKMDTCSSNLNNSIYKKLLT
The experiment in a line: Antagonist activity at human PAR1 expressed in HEK293 cells co-expressing Galpha15 assessed as inhibition of haTRAP-induced calcium mobilization preincubated for 15 mins followed by haTRAP addition by calcium-4 dye based FLIPR assay. In kind it is functional, cell-based. Background: Calcium assays in cells follow changes in intracellular calcium, usually with a dye or a luminescent sensor.

Data set [8] in a line: AUC (0 to infinity) in Wistar rat plasma at 10 mg/kg, po administered as single dose administered as single dose at 3 hrs post dose by LC-MS/MS analysis. In kind it is ADME, organism-based. More on the design: dose 10 mg/kg, route oral, time infinity.
Data set [9] deals with Plasma. As to the kind of experiment: Drug metabolism in Wistar rat plasma assessed as [M0-CH2] metabolite formation at 10 mg/kg, po administered as single dose measured at 3 hrs post dose by LC-HRMS analysis. In kind it is ADME, organism-based. Particulars: in vivo. The method in brief: as §1
The test system of data set [10] is Plasma. As to the kind of experiment: Drug metabolism in Wistar rat plasma assessed as [M0+O] metabolite formation at 10 mg/kg, po administered as single dose measured at 3 hrs post dose by LC-HRMS analysis. In kind it is ADME, organism-based. Particulars: in vivo. A digest of the protocol:
as §1

The test system of data set [11] is Plasma. As to the kind of experiment: Drug metabolism in Wistar rat plasma assessed as [M0+H2O] metabolite formation at 10 mg/kg, po administered as single dose measured at 3 hrs post dose by LC-HRMS analysis. In kind it is ADME, organism-based. The following applies: in vivo. A digest of the protocol: as §1
The test system of data set [12] is Plasma. As to the kind of experiment: Drug metabolism in Wistar rat plasma assessed as [M0-CH2+O] metabolite formation at 10 mg/kg, po administered as single dose measured at 3 hrs post dose by LC-HRMS analysis. The following applies: in vivo. In kind it is ADME, organism-based. The method in brief: as §1
In data set [13] the test system is Plasma. The experiment in a line: Drug metabolism in Wistar rat plasma assessed as [M0-2H] metabolite formation at 10 mg/kg, po administered as single dose measured at 3 hrs post dose by LC-HRMS analysis. Particulars: in vivo. In kind it is ADME, organism-based. A digest of the protocol: as §1

One may read the AUC as the area under the concentration-time curve, a measure of exposure. A word on the IC50: it is the concentration at which inhibition is half-maximal. In general, AUC(0-inf) refers to the area under the concentration-time curve extrapolated to infinity. Read a high AUC(0-inf) as more exposure. Take `COC(=O)[C@]1(C)[C@H](O)CC[C@@]2(C)[C@H](/C=C/c3ccc(-c4cccc(F)c4)cn3)[C@@]3(CC[C@@H]21)CO3`: the Drug metabolism result in the data set with Plasma [1], with Plasma [2], in the data set on Plasma [3], in the data set with Plasma [4] and in the data set with Plasma [6] was “Metabolite_Detected” throughout. The AUC in the data set on Rattus norvegicus was 8.4127 µg·h/mL. The Stability result in the data set with Plasma [5] is on record as “Unstable”. In addition, the IC50 in data set [7] turned out to be 7 µM. This compound also had a total exposure AUC(0-inf) in data set [8] of 269 ng·h/mL.
Regarding `C[C@]1(CO)[C@H]2CC[C@@]3(CO3)[C@@H](/C=C/c3ccc(-c4cccc(F)c4)cn3)[C@]2(C)CC[C@H]1O`, the Drug metabolism result in the data set on Plasma [9], in the data set with Plasma [2], in the data set on Plasma [10], in the data set with Plasma [11], in the data set with Plasma [12] and with Plasma [13] was “Metabolite_Detected” throughout. The Stability entry with Plasma [5] is reported as “Unstable”. The IC50 in data set [7] was 9.1 µM.
